# Experimental data taken from ChEMBL document CHEMBL1141703, “Synthesis and in vitro evaluation of imidazopyridazines as novel inhibitors of the malarial kinase PfPK7” (Bioorg Med Chem Lett, 2008).
# Active and inactive are the calls of the source. The calls are words filed in the database; no cut-off is given here.
# Legend:
# [1] = molecular target: T1, Putative uncharacterized protein pk7 (Plasmodium falciparum, UniProt O96214); assay: (§1) Inhibition of Plasmodium falciparum PK7
# T1 sequence (O96214 whole entry): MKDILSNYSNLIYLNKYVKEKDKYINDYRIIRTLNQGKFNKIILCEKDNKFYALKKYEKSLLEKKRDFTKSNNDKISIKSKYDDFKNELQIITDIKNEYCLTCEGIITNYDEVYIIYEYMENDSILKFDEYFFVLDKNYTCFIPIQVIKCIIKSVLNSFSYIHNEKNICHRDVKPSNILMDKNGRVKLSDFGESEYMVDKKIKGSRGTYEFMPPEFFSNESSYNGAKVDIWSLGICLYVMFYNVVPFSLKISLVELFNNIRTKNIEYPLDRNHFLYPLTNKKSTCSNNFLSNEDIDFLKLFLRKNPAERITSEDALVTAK
# Plasmodium falciparum [2] = assay: Antimalarial activity against chloroquine-sensitive Plasmodium falciparum 3D7 by [3H]hypoxanthine uptake; type: functional, organism-based
# How it was run: (§2)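 P. falciparum blood-stage growth measured by ³H-hypoxanthine incorporation, with chloroquine as the reference standard. Strains: 3D7, a drug-sensitive laboratory clone of the NF54 isolate, and K1 (Thailand), which is resistant to chloroquine, pyrimethamine and cycloguanil. Values are IC50 in μM.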
# Plasmodium falciparum [3] = assay: Antimalarial activity against multidrug-resistant Plasmodium falciparum K1 by [3H]hypoxanthine uptake; type: functional, organism-based; how it was run: as §2
# [4] = Selectivity index, ratio of IC50 for human KB cells to IC50 for Plasmodium falciparum 3D7; type: toxicity, cell-based; details: read-out: Ratio IC50
# How it was run: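 Ratio of the human KB cell cytotoxicity IC50 to the P. falciparum 3D7 IC50. 3D7 is a drug-sensitive laboratory clone of the NF54 isolate. Parasite IC50 (μM) came from a 3H-hypoxanthine incorporation assay run with chloroquine as the standard.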
# KB = assay: Cytotoxicity against human KB cells; type: cell-based
# [5] = molecular target: T2, Putative uncharacterized protein pk7 (Plasmodium falciparum) (UniProt O96214); assay: as §1
# T2 sequence (whole entry): T1 sequence (O96214 whole entry)
SMILES,IC50 [1] [µM],further results
CN(Cc1ccc(F)cc1)c1ccc2ncc(-c3ccc(Cn4ccnc4)cc3)n2n1,56,
CN(Cc1ccc(F)cc1)c1ccc2ncc(-c3ccc(N)cc3)n2n1,42,
CN(Cc1ccc(F)cc1)c1ccc2ncc(-c3ccc(CO)cc3)n2n1,21,
CC(C)[C@@H](CO)Nc1ccc2ncc(-c3ccc(CO)cc3)n2n1,7.4,
c1cncc(CNc2ccc3ncc(-c4ccncc4)n3n2)c1,7.9,
CN(Cc1ccc(F)cc1)c1ccc2ncc(-c3ccc(CN4CCC(O)CC4)cc3)n2n1,103,
CC(C)[C@@H](CO)Nc1ccc2ncc(-c3ccc(C(N)=O)cc3)n2n1,0.77,IC50 (Plasmodium falciparum [2]): 2.46 µM; IC50 (Plasmodium falciparum [3]): 3.89 µM; selectivity ratio [4]: 5.27; IC50 (KB): 13 µM
C[C@@H](N)c1cccc(N2CCOCC2)c1,4.8,
N#Cc1ccc(-c2cnc3ccc(NCC4CC4)nn23)cc1,0.58,IC50 (Plasmodium falciparum [2]): 7.15 µM; IC50 (Plasmodium falciparum [3]): 12.7 µM; selectivity ratio [4]: 2.96; IC50 (KB): 21.2 µM
CC(C)[C@@H](CO)Nc1ccc2ncc(-c3ccc(CC(=O)O)cc3)n2n1,111,
N#Cc1ccc(-c2cnc3ccc(N[C@H]4CC[C@H](O)CC4)nn23)cc1,0.13,IC50 (Plasmodium falciparum [2]): 1.03 µM; IC50 (Plasmodium falciparum [3]): 2.65 µM; selectivity ratio [4]: 23.3; IC50 (KB): 24 µM
CC(C)[C@@H](CO)Nc1ccc2ncc(-c3ccc(C#N)cc3)n2n1,0.28,IC50 (Plasmodium falciparum [2]): 2.6 µM; IC50 (Plasmodium falciparum [3]): 6.86 µM; selectivity ratio [4]: 20.1; IC50 (KB): 52.2 µM
C[C@H](N)c1cccc(N2CCOCC2)c1,25,
COC[C@H](C)Nc1ccc2ncc(-c3ccc(C#N)cc3)n2n1,0.82,IC50 (Plasmodium falciparum [2]): 6.06 µM; IC50 (Plasmodium falciparum [3]): 10.5 µM; selectivity ratio [4]: 4.25; IC50 (KB): 25.8 µM
CN(Cc1ccc(F)cc1)c1ccc2ncc(-c3ccc(CNCO)cc3)n2n1,34,
CCN(CC)CCCC(C)Nc1ccnc2cc(Cl)ccc12 (stereo not given) [CHLOROQUINE],,IC50 (KB): 97.5 µM
CC(C)[C@@H](N)c1cccc(N2CCOCC2)c1,,Activity [5]: inactive
CN(Cc1ccc(F)cc1)c1ccc2ncc(-c3ccc(C(N)=O)cc3)n2n1,1.1,
C[C@@H](CO)Nc1ccc2ncc(-c3ccc(C#N)cc3)n2n1,0.44,IC50 (Plasmodium falciparum [2]): 5.26 µM; IC50 (Plasmodium falciparum [3]): 9.93 µM; selectivity ratio [4]: 4.03; IC50 (KB): 21.2 µM
CC(C)[C@H](N)c1cccc(N2CCOCC2)c1,43,

# Further lines, with some results ahead:
IC50 [1] [µM],SMILES,further results
0.75,N#Cc1ccc(-c2cnc3ccc(NCC4CCCO4)nn23)cc1 (stereo not given),
0.22,N#Cc1ccc(-c2cnc3ccc(N[C@H]4CCCC[C@@H]4O)nn23)cc1 (racemic),
25,CC(C)[C@@H](CO)Nc1ccc2ncc(-c3ccc(CC#N)cc3)n2n1,
1.07,CN(Cc1ccc(F)cc1)c1ccc2ncc(-c3ccc(C#N)cc3)n2n1,
0.34,N#Cc1ccc(-c2cnc3ccc(NC4CCCCC4)nn23)cc1,
1,C[C@H](CO)Nc1ccc2ncc(-c3ccc(C#N)cc3)n2n1,
1.26,CN(Cc1cccnc1)c1ccc2ncc(-c3ccc(C#N)cc3)n2n1,
34,CC(C)[C@@H](CO)Nc1ccc2ncc(-c3ccc(N)cc3)n2n1,
2.1,N#Cc1ccc(-c2cnc3ccc(NC4CCCNC4)nn23)cc1 (racemic),
104,CC(C)[C@@H](CO)Nc1ccc2ncc(-c3ccc(CN)cc3)n2n1,
0.26,N#Cc1ccc(-c2cnc3ccc(N[C@H]4CCC[C@H](O)C4)nn23)cc1 (racemic),
1.4,COCCNc1ccc2ncc(-c3ccc(C#N)cc3)n2n1,
1,N#Cc1ccc(-c2cnc3ccc(NCCO)nn23)cc1,
11.6,COc1ccc(-c2cnc3ccc(NCc4cccnc4)nn23)cc1,
8,N#Cc1ccc(-c2cnc3ccc(NCc4ccc(N5CCOCC5)cc4)nn23)cc1,
0.81,N#Cc1ccc(-c2cnc3ccc(NCc4cccnc4)nn23)cc1,
